In assay [1] the test system is ACHN. Kind of assay: Cytotoxicity against human ACHN cells assessed as cell growth at 10 uM after 48 hrs by SRB assay relative to control. The conditions noted are these: read-out: Activity. The format is functional. The gist of the method: (§1)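 NCI Developmental Therapeutics Program 60-cell-line screen at a single dose of 10 μM. Cells incubated with compound for 48 h at 37 °C before viability determination.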
On the technique in general: Sulforhodamine B stains cellular protein and so reports cell mass.

In assay [2] the test system is OVCAR-5. Kind of assay: Cytotoxicity against human OVCAR5 cells assessed as cell growth at 10 uM after 48 hrs by SRB assay relative to control. It counts as functional. The following applies: OVCAR-5, 48 h, read-out: Activity. The gist of the method: as §1
Assay [3] concerns MCF7. Kind of assay: Cytotoxicity against human MCF7 cells assessed as cell growth at 10 uM after 48 hrs by SRB assay relative to control. The conditions noted are these: MCF7, 48 h, read-out: Activity. It counts as functional. An outline of the steps: as §1
The nature of assay [4]: Binding affinity to GRP78 duplex DNA (unknown origin) at 0.7 mM after 36 hrs by gel shift mobility assay relative to control. The gist of the method:
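Complementary strands (0.57 μM) annealed in 30% sucrose in TAE buffer (89 mM Tris/acetate, 2.5 mM EDTA, […]), incubated 36 h at 37 °C with ligand at 0, 5, 25, 50, 100 equiv per DNA phosphate (0, 0.2, 0.9, 1.9, 3.9 mM). Run on 24% native PAGE. DNA bands visualized by UV-shadowing at 260 nm. K_D taken from the duplex band ratio with versus without ligand.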
For orientation: A gel shift assay detects complexes by their altered migration in electrophoresis.

Assay [5] deals with A549. Kind of assay: Cytotoxicity against human A549 cells assessed as cell growth at 10 uM after 48 hrs by SRB assay relative to control. The format is functional. The following applies: A549, 48 h, read-out: Activity. The gist of the method: as §1
In assay [6] the test system is Malme-3M. Briefly: Cytotoxicity against human MALME-3M cells assessed as cell growth at 10 uM after 48 hrs by SRB assay relative to control. It counts as functional. The conditions noted are these: read-out: Activity. An outline of the steps:
as §1

Consider `CCCCCCCCCCCCCCCC(=O)O[C@@H]1[C@H](OC(=O)CCCCCCCCCCCCCCC)[C@@H](C(=O)N[C@@H](CCCCN)C(=O)OC)O[C@H]1n1cnc2c(=O)[nH]c(NC(=O)C(C)C)nc21.Cl`, for which the growth at 10 µM in assay [1] is 102%; in assay [2], 108%; in assay [3], 96.4%; in assay [5] it was 99.8%; in assay [6] it was 98.5%. Also, in assay [4], the Activity is 50%.
